Experimental data reported in paper PMC5955861 (Oncogene, 2018).
Where two headings read alike, the source gives them in different places.

Columns and labels:
THP-1 AML cells = assay: disseminated AML xenograft efficacy study; type: in vivo, CIEA-NOG mice; details: BI 894999 daily, 4 mg/kg p.o.
K562 = assay: alamarBlue cell proliferation assay; type: cell-based; details: Homo sapiens
How it was run: (§1)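 Leukemia, lymphoma and myeloma lines (from ATCC or DSMZ, grown per supplier instructions, STR-authenticated; GFP-labelled sublines where stated) were incubated with test compound in 96-well flat-bottom plates. Viability was read by alamarBlue conversion, and EC50 was taken from the concentration-response.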

MV-4-11B cells = assay: FACS cell cycle profile; type: cell-based; details: 72 h, 30 nM and 100 nM
MOLM-1 = assay: alamarBlue cell proliferation assay; type: cell-based
How it was run: as §1

RC-K8 = assay: alamarBlue cell proliferation assay; type: cell-based; details: Homo sapiens, RCK8
How it was run: as §1

SR-786 = assay: alamarBlue cell proliferation assay; type: cell-based
How it was run: as §1

Kasumi-1 = assay: alamarBlue cell proliferation assay; type: cell-based; details: Homo sapiens
How it was run: as §1

OCI-Ly19 = assay: alamarBlue cell proliferation assay; type: cell-based; details: Homo sapiens
How it was run: as §1

U266 B1 = assay: alamarBlue cell proliferation assay; type: cell-based; details: Homo sapiens, U-266
How it was run: (§2)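 Cell lines from ATCC or DSMZ were cultured per supplier's instructions and STR-authenticated. MV-4-11B is a clone of MV-4-11 carrying heterozygous TP53 c.742C>T (p.R248W). Cells were exposed to test compound in 96-well format, and viability was read after incubation with alamarBlue.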

Hexim1 mRNA = Hexim1 mRNA in blood of xenograft bearing mice; type: in vivo; details: 24 h after dosing; MV-4-11B xenograft bearing mice
How it was run: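 Mice bearing subcutaneous MV-4-11B xenografts were dosed daily with vehicle or test compound at 2, 4 or 12 mg/kg, and blood was collected on the indicated treatment days. Total RNA was isolated with TRI reagent, and 500 ng was reverse-transcribed. Hexim1 transcript was quantified by SYBR Green qRT-PCR.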

BRD2/3/4 and BRDT = assay: BROMOscan ligand-binding site-directed competition assay
MM.1R = assay: alamarBlue cell proliferation assay; type: cell-based
How it was run: as §1

SU-DHL6 = assay: alamarBlue cell proliferation assay; type: cell-based; details: Homo sapiens, SU-DHL-6
How it was run: as §2

SKM-1 = assay: alamarBlue cell proliferation assay; type: cell-based; details: Homo sapiens
How it was run: as §1

Kasumi-3 = assay: alamarBlue cell proliferation assay; type: cell-based
How it was run: as §1

[1] = system: AML primary patient samples; assay: proliferation of ex vivo-treated primary patient samples; type: cell-based; details: Homo sapiens
OPM-2 GFP = assay: alamarBlue cell proliferation assay; type: cell-based; details: Homo sapiens
How it was run: as §1

hematological cell lines = assay: alamarBlue cell proliferation assay, panel of hematological cell lines; type: cell-based
How it was run: as §2

OCI-Ly3 = assay: alamarBlue cell proliferation assay; type: cell-based; details: Homo sapiens
How it was run: as §1

## CNc1nc(-c2nc3ccc(N4CCN(C)CC4)cc3n2Cc2ccccc2)cn2c(C)nnc12 [BI 894999]
THP-1 AML cells
  survival prolongation: 22 days
K562
  EC50: > 10000 nM
MV-4-11B cells
  cell cycle effect: G1 arrest
MOLM-1
  EC50: 53.4 ± 34.8 nM
RC-K8
  EC50: 7.8 ± 0.9 nM
SR-786
  EC50: 77.3 ± 17.3 nM
Kasumi-1
  EC50: 2.8 ± 0.4 nM
OCI-Ly19
  EC50: 13.2 ± 4.3 nM
U266 B1
  EC50: 14.3 ± 7.4 nM
Hexim1 mRNA
  Hexim1 levels in blood: back to baseline
BRD2/3/4 and BRDT; BRD2/3/4 and BRDT, 24 bromodomains tested
  Kd: 0.49 to 1.6 nM
BRD2/3/4 and BRDT; other bromodomains of the panel (n = 24) vs. BRD4-BD1
  selectivity vs. BRD4-BD1: ≥ 200 fold
MM.1R
  EC50: 2.5 ± 2.1 nM
SU-DHL6
  EC50: 13.4 ± 1.2 nM
SKM-1
  EC50: 10.2 ± 1.5 nM
Kasumi-3
  EC50: 3.4 ± 1.5 nM
[1]; 16/20 AML patient samples
  EC50: < 10 nM
[1]; read-out: BI 894999 EC50, AML Patient 1, risk group Intermediate
  EC50: 4 nM
[1]; read-out: BI 894999 EC50, AML Patient 2, risk group Intermediate
  EC50: < 1 nM
[1]; read-out: BI 894999 EC50, AML Patient 3, risk group Intermediate
  EC50: 5 nM
[1]; read-out: BI 894999 EC50, AML Patient 4, risk group High
  EC50: 1080 nM
[1]; read-out: BI 894999 EC50, AML Patient 5, risk group High
  EC50: 89 nM
[1]; read-out: BI 894999 EC50, AML Patient 6, risk group Intermediate
  EC50: 2 nM
[1]; read-out: BI 894999 EC50, AML Patient 7, risk group Intermediate
  EC50: 12 nM
[1]; read-out: BI 894999 EC50, AML Patient 8, risk group High
  EC50: 2 nM
[1]; read-out: BI 894999 EC50, AML Patient 9, risk group Intermediate
  EC50: 5 nM
[1]; read-out: BI 894999 EC50, AML Patient 10, risk group High
  EC50: < 1 nM
[1]; read-out: BI 894999 EC50, AML Patient 11, risk group High
  EC50: 18 nM
[1]; read-out: BI 894999 EC50, AML Patient 12, risk group Intermediate
  EC50: 4 nM
[1]; read-out: BI 894999 EC50, AML Patient 13, risk group Intermediate
  EC50: < 1 nM
[1]; read-out: BI 894999 EC50, AML Patient 14
  EC50: < 1 nM
[1]; read-out: BI 894999 EC50, AML Patient 15, risk group Intermediate
  EC50: 1 nM
[1]; read-out: BI 894999 EC50, AML Patient 16
  EC50: < 1 nM
[1]; read-out: BI 894999 EC50, AML Patient 17, risk group High
  EC50: < 1 nM
[1]; read-out: BI 894999 EC50, AML Patient 18, risk group Intermediate
  EC50: < 1 nM
[1]; read-out: BI 894999 EC50, AML Patient 19, risk group Intermediate
  EC50: < 1 nM
[1]; read-out: BI 894999 EC50, AML Patient 20, risk group Intermediate
  EC50: < 1 nM
OPM-2 GFP
  EC50: 12 nM
Hematological cell lines
  EC50: < 10 nM
Hematological cell lines; Homo sapiens, K562
  EC50: < 100 nM
Hematological cell lines; on cell lines
  increased potency compared to OTX-015: 10–20 fold
OCI-Ly3
  EC50: 8.2 ± 2.3 nM
